From ChEMBL document CHEMBL1142575, “New colchicinoids from a native Jordanian meadow saffron, colchicum brachyphyllum: isolation of the first naturally occurring dextrorotatory colchicinoid” (J Nat Prod, 2005)
Converted amounts (≈) assume the structure as drawn. The source made the active and inactive calls. The rule behind the calls is not given here.

Legend:
Rattus norvegicus [1] = species: Rattus norvegicus; test: Displacement of […] from GABAA in rat cerebral cortical at 10 uM
Summary of the method: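 Rat cerebral cortex membranes (sucrose homogenate, differential centrifugation, washed in 50 mM sodium phosphate/200 mM NaCl pH 7.4). Duplicate wells, 500 μL final volume: 50 μg protein, test compound 10 μM, 5.0 μM GABA, 2.0 nM [35S]TBPS. Nonspecific binding defined with 200 μM picrotoxin. Incubation 1 h at rt, then GF/B vacuum filtration and scintillation counting. Net change versus basal is reported as % of 10 μM allopregnanolone.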

Rattus norvegicus [2] = species: Rattus norvegicus; test: Displacement of [3H]flunitrazepam from GABAA in rat cerebral cortical 10 uM
Summary of the method: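 Rat cortical membrane homogenate in 50 mM sodium phosphate/200 mM NaCl pH 7.4. Duplicates, 500 μL final volume: 50 μg protein, test compound 10 μM, 1.0 μM GABA, 1.0 nM [3H]flunitrazepam. Nonspecific binding defined with 10 μM clonazepam. After 1 h at rt, filtered over PEI-soaked GF/B and counted. Net binding change versus basal is given as % of the 10 μM allopregnanolone response.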

[3] = (§1) Toxicity in brine shrimp; type: organism-based; conditions: artemia, in vivo
Summary of the method: (§2)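 Brine shrimp lethality. LC50 in μg/mL, taken from single experiments with four concentrations, each run in triplicate.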

Artemia = test: as §1; type: organism-based; conditions: in vivo; summary of the method: as §2
[4] = system: Mycolicibacterium smegmatis; test: Antimicrobial activity against Mycobacterium smegmatis after 3 days; type: functional; conditions: 72 h
Saccharomyces cerevisiae = test: Antimicrobial activity against Saccharomyces cerevisiae after 3 days; type: functional; conditions: 72 h
Micrococcus luteus = test: Antimicrobial activity against Micrococcus luteus after 3 days; type: functional; conditions: 72 h
NCI-H460 = test: Cytotoxicity against human H460 after 3 days by SRB assay; type: functional, cell-based; conditions: NCI-H460, 72 h
Aspergillus niger = test: Antimicrobial activity against Aspergillus niger after 3 days; type: functional; conditions: 72 h
SF-268 = test: cells; type: functional, cell-based; conditions: Homo sapiens, SF-268, 72 h
MCF7 = test: Cytotoxicity against human MCF7 after 3 days by SRB assay; type: functional, cell-based; conditions: MCF7, 72 h

Row | SMILES | Activity (Rattus norvegicus [1]) | Activity (Rattus norvegicus [2]) | LC50 [3] [µg/mL] | LC50 (Artemia) [µg/mL] | MIC [4] [µg/mL] | MIC (Saccharomyces cerevisiae) [µg/mL] | MIC (Micrococcus luteus) [µg/mL] | EC50 (NCI-H460) [µM] | MIC (Aspergillus niger) [µg/mL] | EC50 (SF-268) [µM] | EC50 (MCF7) [µM]
1 | CC(=O)[C@H]1CC[C@H]2[C@@H]3CC[C@H]4C[C@H](O)CC[C@]4(C)[C@H]3CC[C@]12C | Active | Active |  |  |  |  |  |  |  |  | 
2 | COc1c(O)cc2c(c1OC)-c1ccc(OC)c(=O)cc1[C@@H](NC(C)=O)CC2 [3-DESMETHYLCOLCHICIN] |  |  | 74.6 (≈ 194 µM) |  |  |  |  |  |  |  | 
3 | COc1cc2c(c(OC)c1OC)-c1ccc(OC)c(=O)cc1[C@@H](NC(C)=O)CC2 (stereo in doubt) [COLCHICINE] |  |  |  | 2.8 (≈ 7.01 µM) |  |  |  |  |  |  | 
4 | COc1c2c(cc3c1-c1ccc(OC)c(=O)cc1[C@@H](NC(C)=O)CC3)OCO2 | 50% | 50% | 7.7 (≈ 20.1 µM) |  | > 500 | > 500 | > 500 | 0.059 | > 500 | 0.097 | 0.061
5 | COc1ccc2c(c1O)[C@@H](NC(C)=O)CCc1cc(OC)c(OC)c(OC)c1-2 | 50% | 50% | 48.8 (≈ 126 µM) |  | > 500 | > 500 | > 500 | 0.26 | > 500 | 0.37 | 0.2
6 | CC[C@@]1(O)C(=O)OCc2c1cc1n(c2=O)Cc2cc3ccccc3nc2-1 [CAMPTOTHECIN] |  |  |  |  |  |  |  | 0.0069 |  | 0.059 | 0.072
7 | CN[C@H]1CCc2cc(OC)c(OC)c(OC)c2-c2ccc(OC)c(=O)cc21 [DEMECOLCINE] |  |  | 61 (≈ 164 µM) |  | > 500 | > 500 | > 500 | 0.69 | > 500 | 6.2 | 0.6
8 | COC1=C2c3ccc(OC)c(=O)cc3[C@H]3CC4(C)N3C24C=C(O)C1=O (stereo not given in full) [DEMECOLCINONE] |  |  | 79.3 (≈ 234 µM) |  | > 500 | > 500 | > 500 | 31.3 | > 500 | 28.4 | 28.7
9 | COc1cc2c(c(OC)c1OC)-c1ccc(OC)c(=O)cc1[C@@H](NC(C)=O)CC2 (stereo in doubt; 1) [COLCHICINE] |  |  | 3.7 (≈ 9.26 µM) |  | > 500 | > 500 | > 500 | 0.03 | > 500 | 0.025 | 0.016
10 | CN[C@H]1CCc2cc(O)c(OC)c(OC)c2-c2ccc(OC)c(=O)cc21 |  |  | 71.5 (≈ 200 µM) |  | > 500 | > 500 | > 500 | 1.1 | > 500 | 3.2 | 0.79
11 | CN[C@H]1CCc2cc(O)c(O)c(OC)c2-c2ccc(OC)c(=O)cc21 |  |  | 88.2 (≈ 257 µM) |  | > 500 | > 500 | > 500 | 216 | > 500 | 80.2 | 130
12 | COC1=C[C@@H]2C3=C([C@@H]2C1=O)[C@@H](NC(C)=O)CCc1cc(OC)c(OC)c(OC)c13 |  |  | 74.6 (≈ 187 µM) |  | > 500 | > 500 | > 500 | 2.1 | > 500 | 3.2 | 1.5
